Converted amounts (≈) assume the structure as drawn.
Key:
[1] = Cytotoxicity against mouse RAW264.7 cells assessed as growth inhibition at 50 ug/mL after 120 hrs by MTT assay relative to control; assay type: cell-based; settings: read-out: GI
Method in brief: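 RAW 264.7 mouse macrophages were seeded at 25,000 cells/well and left to attach overnight. Compound in DMSO was added from a 200× concentrate, in duplicate wells, to a 50 μg/mL test level; DMSO served as control. Exposure 120 h at 37°C in 5% CO₂. MTT (4 mg/mL in PBS) was added for 4 h, formazan dissolved in DMSO, and absorbance read at 560 nm. Viability expressed as % of untreated cells, mean ± SE of at least three independent experiments.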

Pseudomonas aeruginosa = assay: Antibacterial activity against Pseudomonas aeruginosa […] measured after 18 to 20 hrs by microbroth dilution method; assay type: functional
Method in brief: (§1)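 Inoculum from a 4–6-h broth adjusted to 0.5 McFarland, final 5 × 10⁵ CFU/mL. Incubation at 35°C for 18–20 h. MIC taken as the lowest concentration giving complete inhibition of visible growth; three experiments.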

Candida albicans = assay: Antifungal activity against Candida albicans ATCC 7754 after 72 hrs by agar dilution method; assay type: functional; settings: ATCC 7754, 72 h
Method in brief: (§2)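 Agar dilution on Sabouraud dextrose agar, with compounds at […] to 0.78 μM in twofold steps. Fungal suspensions at 10 CFU/mL as printed were applied to the compound-containing plates. Incubation at 35°C; MIC read after 72 h. Three experiments.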

[2] = system: Staphylococcus epidermidis; assay: Antibacterial activity against Staphylococcus epidermidis ATCC 12228 after 18 to 20 hrs by microbroth dilution method; assay type: functional; method in brief: as §1
Staphylococcus aureus [3] = assay: Antibacterial activity against Staphylococcus aureus ATCC 11632 after 18 to 20 hrs by microbroth dilution method; assay type: functional; method in brief: as §1
Escherichia coli = assay: Antibacterial activity against Escherichia coli ATCC 25922 measured after 18 to 20 hrs by microbroth dilution method; assay type: functional; method in brief: as §1
Staphylococcus aureus [4] = assay: Antibacterial activity against Staphylococcus aureus MRSA198 clinical isolate-1 measured after 18 to 20 hrs by microbroth dilution method; assay type: functional; settings: MRSA198 isolate-1
Salmonella typhimurium = assay: Antibacterial activity against Salmonella typhimurium ATCC 14028 measured after 18 to 20 hrs by microbroth dilution method; assay type: functional, Salmonella enterica subsp. enterica serovar Typhimurium; settings: Salmonella enterica; method in brief: as §1
Staphylococcus aureus [5] = assay: Antibacterial activity against Staphylococcus aureus MRSA198 clinical isolate-2 measured after 18 to 20 hrs by microbroth dilution method; assay type: functional; settings: MRSA198 isolate-2
Aspergillus niger = assay: Antifungal activity against Aspergillus niger ATCC 439 measured after 72 hrs by agar dilution method; assay type: functional; settings: ATCC 439, 72 h; method in brief: as §2
Aspergillus flavus = assay: Antifungal activity against Aspergillus flavus ATCC 204304 measured after 72 hrs by agar dilution method; assay type: functional; settings: ATCC 204304, 72 h; method in brief: as §2
Staphylococcus aureus [6] = assay: Antibacterial activity against Staphylococcus aureus MRSA198 clinical isolate-3 measured after 18 to 20 hrs by microbroth dilution method; assay type: functional; settings: MRSA198 isolate-3
Bacillus subtilis = assay: Antibacterial activity against Bacillus subtilis ATCC 11774 after 18 to 20 hrs by microbroth dilution method; assay type: functional; method in brief: as §1
Klebsiella pneumoniae = assay: Antibacterial activity against measured after Klebsiella pneumoniae ATCC 4352 measured after 18 to 20 hrs by microbroth dilution method; assay type: functional; method in brief: as §1
Saccharomyces cerevisiae = assay: Antifungal activity against Saccharomyces cerevisiae SH 20 after 72 hrs by agar dilution method; assay type: functional; settings: SH 20, 72 h; method in brief: as §2

MIC (Pseudomonas aeruginosa) | MIC (Candida albicans) | MIC [2] | MIC (Staphylococcus aureus [3]) | MIC (Escherichia coli) | MIC (Staphylococcus aureus [4]) | MIC (Salmonella typhimurium) | MIC (Staphylococcus aureus [5]) | MIC (Aspergillus niger) | MIC (Aspergillus flavus) | MIC (Staphylococcus aureus [6]) | MIC (Bacillus subtilis) | MIC (Klebsiella pneumoniae) | MIC (Saccharomyces cerevisiae) | Structure (SMILES) | inhibition at 120 h, 50 ug/mL [1]
6.25 µM (≈ 4.65 µg/mL) | 25 µM (≈ 18.6 µg/mL) | 200 µM (≈ 149 µg/mL) | 50 µM (≈ 37.2 µg/mL) | 200 µM (≈ 149 µg/mL) | 200 µM (≈ 149 µg/mL) | 50 µM (≈ 37.2 µg/mL) | 200 µM (≈ 149 µg/mL) | 200 µM (≈ 149 µg/mL) | 200 µM (≈ 149 µg/mL) | 100 µM (≈ 74.5 µg/mL) | 25 µM (≈ 18.6 µg/mL) |  |  | CC(=O)OC[C@H]1O[C@@H](n2cc(COc3ccc4c(c3)OC(N)=C(C#N)C4c3cccc(Cl)c3Cl)nn2)[C@H](OC(C)=O)[C@@H](OC(C)=O)[C@@H]1OC(C)=O (some centres undefined) | 23.8%
400 µM (≈ 282 µg/mL) | 400 µM (≈ 282 µg/mL) | 100 µM (≈ 70.6 µg/mL) | 400 µM (≈ 282 µg/mL) | 200 µM (≈ 141 µg/mL) |  | 100 µM (≈ 70.6 µg/mL) |  | 400 µM (≈ 282 µg/mL) | 1.56 µM (≈ 1.1 µg/mL) | 400 µM (≈ 282 µg/mL) | 200 µM (≈ 141 µg/mL) | 6.25 µM (≈ 4.41 µg/mL) | 25 µM (≈ 17.6 µg/mL) | COc1cccc(C2C(C#N)=C(N)Oc3cc(OCc4cn([C@@H]5O[C@H](COC(C)=O)[C@@H](OC(C)=O)[C@H](OC(C)=O)[C@H]5OC(C)=O)nn4)ccc32)c1 (some centres undefined) | 25.1%
50 µM (≈ 36 µg/mL) | 25 µM (≈ 18 µg/mL) | 50 µM (≈ 36 µg/mL) | 400 µM (≈ 288 µg/mL) | 400 µM (≈ 288 µg/mL) | 400 µM (≈ 288 µg/mL) |  | 400 µM (≈ 288 µg/mL) |  | 1.56 µM (≈ 1.12 µg/mL) | 200 µM (≈ 144 µg/mL) | 50 µM (≈ 36 µg/mL) | 12.5 µM (≈ 9.01 µg/mL) | 3.12 µM (≈ 2.25 µg/mL) | CC(=O)OC[C@H]1O[C@@H](n2cc(COc3ccc4c(c3)OC(N)=C(C#N)C4c3ccc([N+](=O)[O-])cc3)nn2)[C@H](OC(C)=O)[C@@H](OC(C)=O)[C@@H]1OC(C)=O (some centres undefined) | 27.6%
 | 25 µM (≈ 18.4 µg/mL) | 3.12 µM (≈ 2.3 µg/mL) | 100 µM (≈ 73.6 µg/mL) | 100 µM (≈ 73.6 µg/mL) | 400 µM (≈ 294 µg/mL) | 50 µM (≈ 36.8 µg/mL) | 400 µM (≈ 294 µg/mL) | 100 µM (≈ 73.6 µg/mL) | 50 µM (≈ 36.8 µg/mL) | 200 µM (≈ 147 µg/mL) | 50 µM (≈ 36.8 µg/mL) | 100 µM (≈ 73.6 µg/mL) | 6.25 µM (≈ 4.6 µg/mL) | COc1cc(OC)cc(C2C(C#N)=C(N)Oc3cc(OCc4cn([C@@H]5O[C@H](COC(C)=O)[C@@H](OC(C)=O)[C@H](OC(C)=O)[C@H]5OC(C)=O)nn4)ccc32)c1 (some centres undefined) | 19.5%
6.25 µM (≈ 4.49 µg/mL) | 3.12 µM (≈ 2.24 µg/mL) | 400 µM (≈ 287 µg/mL) | 100 µM (≈ 71.8 µg/mL) | 200 µM (≈ 144 µg/mL) | 400 µM (≈ 287 µg/mL) | 50 µM (≈ 35.9 µg/mL) | 400 µM (≈ 287 µg/mL) |  | 50 µM (≈ 35.9 µg/mL) | 200 µM (≈ 144 µg/mL) | 6.25 µM (≈ 4.49 µg/mL) | 1.56 µM (≈ 1.12 µg/mL) | 12.5 µM (≈ 8.97 µg/mL) | CC(=O)OC[C@H]1O[C@@H](n2cc(COc3ccc4c(c3)OC(N)=C(C#N)C4c3ccc(C(C)C)cc3)nn2)[C@H](OC(C)=O)[C@@H](OC(C)=O)[C@@H]1OC(C)=O (some centres undefined) | 17.9%
12.5 µM (≈ 9.01 µg/mL) | 200 µM (≈ 144 µg/mL) | 400 µM (≈ 288 µg/mL) | 3.12 µM (≈ 2.25 µg/mL) | 50 µM (≈ 36 µg/mL) | 1.56 µM (≈ 1.12 µg/mL) | 400 µM (≈ 288 µg/mL) | 6.25 µM (≈ 4.5 µg/mL) | 12.5 µM (≈ 9.01 µg/mL) | 50 µM (≈ 36 µg/mL) | 3.12 µM (≈ 2.25 µg/mL) | 50 µM (≈ 36 µg/mL) |  | 6.25 µM (≈ 4.5 µg/mL) | CC(=O)OC[C@H]1O[C@@H](n2cc(COc3ccc4c(c3)OC(N)=C(C#N)C4c3cccc([N+](=O)[O-])c3)nn2)[C@H](OC(C)=O)[C@@H](OC(C)=O)[C@@H]1OC(C)=O (some centres undefined) | 15.6%
400 µM (≈ 288 µg/mL) | 50 µM (≈ 36 µg/mL) | 12.5 µM (≈ 9.01 µg/mL) | 6.25 µM (≈ 4.5 µg/mL) | 50 µM (≈ 36 µg/mL) | 6.25 µM (≈ 4.5 µg/mL) |  | 1.56 µM (≈ 1.12 µg/mL) | 400 µM (≈ 288 µg/mL) | 6.25 µM (≈ 4.5 µg/mL) | 3.12 µM (≈ 2.25 µg/mL) | 100 µM (≈ 72.1 µg/mL) | 400 µM (≈ 288 µg/mL) |  | CC(=O)OC[C@H]1O[C@@H](n2cc(COc3ccc4c(c3)OC(N)=C(C#N)C4c3ccccc3[N+](=O)[O-])nn2)[C@H](OC(C)=O)[C@@H](OC(C)=O)[C@@H]1OC(C)=O (some centres undefined) | 15.4%

Structure (SMILES) | MIC (Pseudomonas aeruginosa) | MIC (Candida albicans) | MIC [2] | MIC (Staphylococcus aureus [3]) | MIC (Escherichia coli) | MIC (Staphylococcus aureus [4]) | MIC (Salmonella typhimurium) | MIC (Staphylococcus aureus [5]) | MIC (Aspergillus niger) | MIC (Aspergillus flavus) | MIC (Staphylococcus aureus [6]) | MIC (Bacillus subtilis) | MIC (Klebsiella pneumoniae) | MIC (Saccharomyces cerevisiae) | inhibition at 120 h, 50 ug/mL [1]
CN[C@H](CC(C)C)C(=O)N[C@H]1C(=O)N[C@@H](CC(N)=O)C(=O)N[C@H]2C(=O)N[C@H]3C(=O)N[C@H](C(=O)N[C@H](C(=O)O)c4cc(O)cc(O)c4-c4cc3ccc4O)[C@H](O)c3ccc(c(Cl)c3)Oc3cc2cc(c3O[C@@H]2O[C@H](CO)[C@@H](O)[C@H](O)[C@H]2O[C@H]2C[C@](C)(N)[C@H](O)[C@H](C)O2)Oc2ccc(cc2Cl)[C@H]1O [VANCOMYCIN] | 3.12 µM (≈ 4.52 µg/mL) |  | 3.12 µM (≈ 4.52 µg/mL) | 1.56 µM (≈ 2.26 µg/mL) | 3.12 µM (≈ 4.52 µg/mL) | 1.55 µM (≈ 2.25 µg/mL) | 3.12 µM (≈ 4.52 µg/mL) | 1.56 µM (≈ 2.26 µg/mL) |  |  | 1.56 µM (≈ 2.26 µg/mL) | 0.78 µM (≈ 1.13 µg/mL) | 3.12 µM (≈ 4.52 µg/mL) |  | 

Reference: ChEMBL document CHEMBL4390647, “Efficient click chemistry towards novel 1H-1,2,3-triazole-tethered 4H-chromene-d-glucose conjugates: Design, synthesis and evaluation of in vitro antibacterial, MRSA and antifungal activities” (Eur J Med Chem, 2019)
